Assays:
[1] = target: Cytochrome P450 2D6 (Homo sapiens, UniProt P10635); assay: Inhibition of CYP2D6 in human liver microsomes using dextromethorphan as substrate by LC-MS/MS analysis; type: ADME
[2] = Maximum oral bioavailability in rat liver microsomes based well stirred liver model at 1 uM measured after 2 to 60 mins in presence of NADP generating system by LC-MS/MS analysis; type: ADME, Microsome; conditions: time 2-60 min, read-out: Fmax
[3] = target: T1, Cytochrome P450 1A2 (Homo sapiens, UniProt P05177); assay: Inhibition of CYP1A2 in human liver microsomes using phenacetin as substrate by LC-MS/MS analysis; type: ADME
T1 sequence (P05177 whole entry): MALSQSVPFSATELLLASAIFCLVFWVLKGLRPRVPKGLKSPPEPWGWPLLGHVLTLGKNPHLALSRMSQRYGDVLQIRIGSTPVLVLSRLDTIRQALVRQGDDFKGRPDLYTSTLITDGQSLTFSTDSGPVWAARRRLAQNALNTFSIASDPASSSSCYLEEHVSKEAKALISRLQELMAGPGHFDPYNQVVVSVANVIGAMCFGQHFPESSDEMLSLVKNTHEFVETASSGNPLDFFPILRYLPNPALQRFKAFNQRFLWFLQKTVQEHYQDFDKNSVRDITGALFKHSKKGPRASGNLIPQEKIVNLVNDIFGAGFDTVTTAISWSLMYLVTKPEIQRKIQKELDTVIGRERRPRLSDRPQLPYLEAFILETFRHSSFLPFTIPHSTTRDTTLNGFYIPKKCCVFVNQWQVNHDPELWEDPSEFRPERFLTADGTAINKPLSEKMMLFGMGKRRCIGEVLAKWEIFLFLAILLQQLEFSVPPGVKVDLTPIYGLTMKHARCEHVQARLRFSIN

[4] = target: Mitogen-activated protein kinase 14 (Homo sapiens, UniProt Q16539); assay: Inhibition of MAPK14 (unknown origin)
Mitogen-activated protein kinase 14, sequence (Q16539 whole entry): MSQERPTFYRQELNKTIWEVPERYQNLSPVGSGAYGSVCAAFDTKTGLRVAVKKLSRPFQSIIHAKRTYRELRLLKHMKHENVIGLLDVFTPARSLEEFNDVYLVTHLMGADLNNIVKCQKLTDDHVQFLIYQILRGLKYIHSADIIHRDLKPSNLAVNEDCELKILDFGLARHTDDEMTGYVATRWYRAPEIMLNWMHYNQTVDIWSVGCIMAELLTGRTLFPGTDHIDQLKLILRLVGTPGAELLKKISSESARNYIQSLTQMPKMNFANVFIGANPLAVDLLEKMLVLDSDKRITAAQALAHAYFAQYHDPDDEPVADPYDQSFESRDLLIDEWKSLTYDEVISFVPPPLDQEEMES

[5] = test system: Homo sapiens; assay: Suppression of plasma luteinizing hormone level in postmenopausal woman at 300 mg, po administered as single dose using SMEDDS formulation by ECLIA relative to control; type: functional
[6] = Clearance in dog liver microsomes; type: ADME, Canis lupus familiaris, Microsome
[7] = Maximum oral bioavailability in dog hepatocytes; type: ADME, Canis lupus familiaris, Hepatocyte; conditions: read-out: Fmax
[8] = Fraction unbound in human plasma; type: ADME, cell-free
[9] = Apparent permeability across basolateral to apical side in human Caco2 cells at 2 uM measured after 2 hrs by LC-MS/MS analysis; type: ADME, cell-based; conditions: Caco-2
Procedure, shortened: (§1)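 Caco-2 monolayers grown 15 d, integrity checked by TEER. Compound 2 µM added apical or basolateral in FCS-free HEPES carbonate buffer pH 7.2, incubated 2 h at 37 °C. Both compartments sampled before and after, analysed by LC-MS/MS after MeOH precipitation. Papp computed from receiver peak area, surface area and time. Efflux ratio taken as Papp B–A/Papp A–B.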

[10] = test system: Rattus norvegicus; assay: Suppression of ovariectomized-induced increase in plasma luteinizing hormone level in po dosed Wistar Han rat measured up to 24 hrs; type: functional; conditions: time hrs <=24
Procedure, shortened: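 Ovariectomized rats given single oral doses, range 1 to 30 mg/kg. Plasma LH followed over time, with cetrorelix at 0.1 mg/kg sc as reference. ED50 calculated from the dose-response.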

[11] = target: T2, Gonadotropin-releasing hormone receptor (Homo sapiens, UniProt P30968); assay: Inhibition of Tag-lite green-labeled agonist binding to terbium fluorophore-labeled human N-terminal SNAP-tag GnRh receptor expressed in HEK293 cells by TR-FRET assay; type: cell-based
T2 sequence (P30968 whole entry): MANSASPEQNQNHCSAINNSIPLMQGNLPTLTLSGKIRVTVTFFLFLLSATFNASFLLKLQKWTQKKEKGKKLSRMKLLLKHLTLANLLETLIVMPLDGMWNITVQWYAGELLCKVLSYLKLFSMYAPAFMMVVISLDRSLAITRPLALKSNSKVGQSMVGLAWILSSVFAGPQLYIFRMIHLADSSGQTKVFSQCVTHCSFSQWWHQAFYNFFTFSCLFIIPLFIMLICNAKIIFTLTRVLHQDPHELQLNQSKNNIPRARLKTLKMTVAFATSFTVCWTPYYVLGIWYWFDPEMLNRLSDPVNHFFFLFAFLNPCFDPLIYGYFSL
Procedure, shortened: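 Frozen transiently transfected HEK293 with Tb-labelled SNAP-tag hGnRH-R, 5.6 × 10^4 cells/well in Tag-lite buffer. Green-labelled agonist 4 nM. Nonspecific wells received buserelin 10 µM. Incubated 60 min at rt, TR-FRET 520/495 nm ratio read.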

[12] = Lipophilicity, log D of the compound in pH 7.5 MeCN/H2O solution by reversed-phase HPLC analysis; type: physicochemical
Procedure, shortened: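 Indirect reversed-phase HPLC at pH 7.5, calibrated with n-alkan-2-ones C3–C16. Compounds applied as 0.67 mM DMSO stocks in MeCN/H2O (1:1).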

[13] = Clearance in cynomolgus monkey liver microsomes; type: ADME, Macaca fascicularis, Microsome
[14] = Oral bioavailability in Wistar rat at 2 mg/kg by LC-MS/MS analysis; type: ADME, organism-based; conditions: in vivo
[15] = Apparent permeability across apical to basolateral side in human Caco2 cells at 2 uM measured after 2 hrs by LC-MS/MS analysis; type: ADME, cell-based; conditions: Caco-2; procedure, shortened: as §1
[16] = Clearance in cynomolgus monkey hepatocytes; type: ADME, cell-based, Macaca fascicularis, Hepatocyte
[17] = Chemical stability of compound at pH 1 to 10 measured up to 24 hrs by UV-HPLC analysis; type: physicochemical; conditions: buffer, pH 1, 24 h
Procedure, shortened: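 10 mM DMSO stock diluted in MeCN, then into pH 1, 7 or 10 buffer. Held at 37 °C, HPLC-UV injections at 0, 1, 2 and 24 h. Recovery given as peak area relative to time zero.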

[18] = Maximum oral bioavailability in Han Wistar rat hepatocytes at 1 uM measured after 2 to 90 mins by LC-MS/MS analysis; type: ADME, Hepatocyte; conditions: time 2-90 min, read-out: Fmax
[19] = Clearance in dog hepatocytes; type: ADME, cell-based, Canis lupus familiaris, Hepatocyte
[20] = Clearance in human hepatocytes; type: ADME, cell-based, Hepatocyte
[21] = Clearance in rat liver microsomes at 1 uM measured upto 60 mins in presence of NADP generating system by LC-MS/MS analysis; type: ADME, Microsome; conditions: 1 h

Cytochrome P450 2D6, sequence (P10635 whole entry): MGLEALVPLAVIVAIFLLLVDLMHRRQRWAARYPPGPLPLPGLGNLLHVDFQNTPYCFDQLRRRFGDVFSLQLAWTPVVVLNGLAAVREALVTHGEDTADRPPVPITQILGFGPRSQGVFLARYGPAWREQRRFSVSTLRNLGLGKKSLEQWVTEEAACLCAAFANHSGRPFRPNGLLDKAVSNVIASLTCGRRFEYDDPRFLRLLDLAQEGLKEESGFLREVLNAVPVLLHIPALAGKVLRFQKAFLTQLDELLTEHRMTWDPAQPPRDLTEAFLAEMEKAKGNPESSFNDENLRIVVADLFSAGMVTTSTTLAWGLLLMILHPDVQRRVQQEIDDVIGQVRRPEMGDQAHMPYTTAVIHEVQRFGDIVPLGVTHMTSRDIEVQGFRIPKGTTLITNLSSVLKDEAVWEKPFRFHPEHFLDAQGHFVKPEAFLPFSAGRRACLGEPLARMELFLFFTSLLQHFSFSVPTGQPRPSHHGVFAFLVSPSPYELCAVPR

IC50 [1]: > 10 µM
Fh at 1 µM [2]: 91%
IC50 [3]: > 10 µM
IC50 [4]: 10.7 µM
CLH [6]: 5.33 mL/min/kg
Fh [7]: 65%
fraction unbound [8]: 0.014
Papp B→A at 2 h, 2 µM [9]: 12.9 ×10⁻⁶ cm/s
IC50 [11]: 0.027 µM
chromatographic logD [12]: 3.6
CLH [13]: 8.17 mL/min/kg
bioavailability [14]: 48%
Papp A→B at 2 h, 2 µM [15]: 1.3 ×10⁻⁶ cm/s
CLH [16]: 11.8 mL/min/kg
Stabilty [17]: Stable
Fh at 1 µM [18]: 82%
CLH [19]: 12.2 mL/min/kg
CLH [20]: 1.7 mL/min/kg
CLH [21]: 6.33 mL/min/kg
Compound: O=C(NCc1ncc(C(F)(F)F)cc1Cl)c1ccc2c(c1)C1(CCS(=O)(=O)CC1)[C@H](C1CC1)N2S(=O)(=O)c1ccc(F)cc1 [BAY-784]
Activity [5]: 49%
ED50 [10]: 4.5 mg/kg
